One assay has as its system Pseudomonas aeruginosa. Put plainly: Antibacterial activity against Pseudomonas aeruginosa at 1 mg/ml after 48 hrs by agar well diffusion method. The class given is functional, organism-based. The essentials:
(§1)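 Compounds dissolved at 1 mg/mL in sterile water; 25 μL placed in 8 mm wells punched in LB agar plates spread with 100 μL overnight culture (grown at 37 °C in Nutrient Broth No. 2 with shaking). Plates incubated 48 h at 37 °C (M. luteus initially at 30 °C, later 37 °C); activity scored as a visible zone of growth inhibition.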
(Agar diffusion results depend on both activity and mobility in agar.)

In another assay the test system is Escherichia coli. Put plainly: Antibacterial activity against Escherichia coli at 1 mg/ml after 48 hrs by agar well diffusion method. The class given is functional, organism-based. In short, it runs like this:
as §1

For assay [1], the system named is Micrococcus luteus. Kind of assay: Antibacterial activity against Micrococcus luteus at 1 mg/ml after 48 hrs by agar well diffusion method. The class given is functional, organism-based. In short, it runs like this: as §1
Assay [2] relates to Micrococcus luteus. Put plainly: Antibacterial activity against Micrococcus luteus after 20 hrs by broth microdilution assay. The class given is functional. In short, it runs like this:
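Two-fold serial dilution in Nutrient Broth No. 2 containing 1% DMSO, from 0.60 mM stocks (sterile water, 1% DMSO, sonicated 30 s). Each well received 10 μL overnight M. luteus culture adjusted to OD 0.817 (of a 1 in 10 dilution), 250 μL final volume. Sealed, incubated 20 h at 37 °C, then OD read. MIC is the lowest concentration with no visible growth by eye.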
In general terms: Broth dilution looks for growth in wells or tubes with falling amounts of substance.

Drawing on ChEMBL document CHEMBL4261635, “Simplified lipid II-binding antimicrobial peptides: Design, synthesis and antimicrobial activity of bioconjugates of nisin rings A and B with pore-forming peptides” (2018), this text covers Activity and MIC for seven molecules.

Each structure is given as a SMILES string. ≈ marks a conversion by molar mass, not a printed value. Calls of active or inactive are those of the source. No cut-off for these calls is given here. Where a SMILES comes first, the peptide text is derived from it. [ ]: non-standard residue; d: D form. Nspe = C[C@H](NCC(=O)O)c1ccccc1; Nlys = NCCCCNCC(=O)O Where only a bound is given, the exact number is not on record here.

As usually defined, the MIC is the lowest concentration that inhibits growth of the organism. Lower therefore signals a more susceptible organism. Regarding `CC[C@H](C)[C@H](N)C(=O)N[C@@H](CC(=O)O)C(=O)N[C@@H](Cc1c[nH]c2ccccc12)C(=O)N[C@@H](CCCCN)C(=O)N[C@@H](CCCCN)C(=O)N[C@@H](CC(C)C)C(=O)N[C@@H](CC(C)C)C(=O)N[C@@H](CC(=O)O)C(=O)N[C@@H](C)C(=O)N[C@@H](C)C(=O)N[C@@H](CCCCN)C(=O)N[C@@H](CCC(N)=O)C(=O)N[C@H](C(=O)N[C@@H](CC(C)C)C(N)=O)[C@@H](C)CC` (H-IDWKKLLDAAKQIL-NH2), the outcome in the assay on Pseudomonas aeruginosa and in the assay on Escherichia coli was inactive. Also, the outcome with Micrococcus luteus [1] was Active. The same molecule registered a minimum inhibitory concentration (MIC) against Micrococcus luteus [2] of 1.5 µM (≈ 2.48 µg/mL).
Molecule `C[C@@H](c1ccccc1)N(CC(N)=O)C(=O)CN(C(=O)CN(CCCCN)C(=O)CN(C(=O)CN(C(=O)CN(CCCCN)C(=O)CN(C(=O)CN(C(=O)CN(CCCCN)C(=O)CN(C(=O)CN(C(=O)CNCCCCN)[C@@H](C)c1ccccc1)[C@@H](C)c1ccccc1)[C@@H](C)c1ccccc1)[C@@H](C)c1ccccc1)[C@@H](C)c1ccccc1)[C@@H](C)c1ccccc1)[C@@H](C)c1ccccc1` (H-[Nlys][Nspe][Nspe][Nlys][Nspe][Nspe][Nlys][Nspe][Nspe][Nlys][Nspe][Nspe]-NH2) gave an MIC in the assay with Micrococcus luteus [2] of 1.5 µM (≈ 2.73 µg/mL).
With `NC[C@H]1O[C@H](O[C@H]2[C@H](O)[C@@H](O[C@H]3O[C@H](CO)[C@@H](O)[C@H](N)[C@H]3O)[C@H](N)C[C@@H]2N)[C@H](O)[C@@H](O)[C@@H]1O`, the result with Pseudomonas aeruginosa, with Escherichia coli and with Micrococcus luteus [1] was Active.
For `C#CCNC(=O)[C@H](CCCCN)NC(=O)[C@@H]1CS[C@@H](C)[C@H](NC(=O)[C@@H]2CSC[C@H](NC(=O)/C(=C/C)NC(=O)[C@@H](N)[C@@H](C)CC)C(=O)N[C@@H]([C@@H](C)CC)C(=O)NC(=C)C(=O)N[C@@H](CC(C)C)C(=O)N2)C(=O)N2CCC[C@H]2C(=O)NCC(=O)N1`, the outcome in the assay on Pseudomonas aeruginosa and with Escherichia coli was inactive. Further, the result in the assay with Micrococcus luteus [1] was Active. This molecule also came in with a minimum inhibitory concentration (MIC) in the assay on Micrococcus luteus [2] greater than 12 µM.
Consider `CC[C@H](C)[C@H](NC(=O)CN)C(=O)NCC(=O)N[C@@H](CCCCN)C(=O)N[C@@H](Cc1ccccc1)C(=O)N[C@@H](CC(C)C)C(=O)N[C@@H](CCCCN)C(=O)N[C@@H](CCCCN)C(=O)N[C@@H](C)C(=O)N[C@@H](CCCCN)C(=O)N[C@@H](CCCCN)C(=O)N[C@@H](Cc1ccccc1)C(=O)NCC(=O)N[C@@H](CCCCN)C(=O)N[C@@H](C)C(=O)N[C@@H](Cc1ccccc1)C(=O)N[C@H](C(=O)N[C@@H](CCCCN)C(=O)N[C@H](C(=O)N[C@@H](CC(C)C)C(=O)N[C@@H](CCCCN)C(=O)N[C@@H](CCCCN)C(N)=O)[C@@H](C)CC)C(C)C` [PEXIGANAN] (H-GIGKFLKKAKKFGKAFVKILKK-NH2), for which it took 0.75 µM (≈ 1.86 µg/mL) to inhibit growth with Micrococcus luteus [2] (MIC).
For the molecule `C=C(NC(=O)[C@@H](NC(=O)[C@H](Cc1cnc[nH]1)NC(=O)[C@@H](NC(=O)[C@H](CO)NC(=O)[C@@H]1CS[C@@H](C)[C@@H]2NC(=O)[C@H](C)NC(=O)[C@@H](NC(=O)[C@H](CCCCN)NC(=O)[C@H](CCSC)NC(=O)[C@H](CC(N)=O)NC(=O)[C@@H]3CS[C@@H](C)[C@H](NC(=O)[C@H](CCCCN)NC(=O)[C@@H]4CS[C@@H](C)[C@H](NC(=O)[C@@H]5CSC[C@H](NC(=O)/C(=C/C)NC(=O)[C@@H](N)[C@@H](C)CC)C(=O)N[C@@H]([C@@H](C)CC)C(=O)NC(=C)C(=O)N[C@@H](CC(C)C)C(=O)N5)C(=O)N5CCC[C@H]5C(=O)NCC(=O)N4)C(=O)NCC(=O)N[C@@H](C)C(=O)N[C@@H](CC(C)C)C(=O)N[C@@H](CCSC)C(=O)NCC(=O)N3)[C@H](C)SC[C@H](NC2=O)C(=O)N[C@@H](CC(N)=O)C(=O)N1)[C@@H](C)CC)C(C)C)C(=O)N[C@@H](CCCCN)C(=O)O`, the result in the assay on Pseudomonas aeruginosa and in the assay on Escherichia coli was inactive. Moreover, in the assay on Micrococcus luteus [1], the outcome was Active. Besides, in the assay with Micrococcus luteus [2], inhibition of growth (MIC) required 0.0234 µM (≈ 0.0779 µg/mL).
As to `C=C1NC(=O)[C@H]([C@@H](C)CC)NC(=O)[C@@H](NC(=O)/C(=C/C)NC(=O)[C@@H](N)[C@@H](C)CC)CSC[C@@H](C(=O)N[C@@H]2C(=O)N3CCC[C@H]3C(=O)NCC(=O)N[C@H](C(=O)N[C@@H](CCCCN)C(=O)NCc3cn(CCCC[C@H](N)C(=O)NCCOCCOCCOCCOCCC(=O)N[C@H](C(=O)N[C@@H](CC(=O)O)C(=O)N[C@@H](Cc4c[nH]c5ccccc45)C(=O)N[C@@H](CCCCN)C(=O)N[C@@H](CCCCN)C(=O)N[C@@H](CC(C)C)C(=O)N[C@@H](CC(C)C)C(=O)N[C@@H](CC(=O)O)C(=O)N[C@@H](C)C(=O)N[C@@H](C)C(=O)N[C@@H](CCCCN)C(=O)N[C@@H](CCC(N)=O)C(=O)N[C@H](C(=O)N[C@@H](CC(C)C)C(N)=O)[C@@H](C)CC)[C@@H](C)CC)nn3)CS[C@H]2C)NC(=O)[C@H](CC(C)C)NC1=O`, the result in the assay on Pseudomonas aeruginosa and in the assay on Escherichia coli was inactive. The result in the assay with Micrococcus luteus [1] was Active. Inhibition of growth in the assay on Micrococcus luteus [2] (MIC) required 3 µM (≈ 9.73 µg/mL).
